Data taken from ChEMBL document CHEMBL4689842, “EUbOPEN Chemogenomics Library wave 1” (2021).

Legend:
Assay type in all cases: toxicity, cell-based
U2OS [1] = test: Multiplex assay against U2OS; conditions: human
In short: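 Tubulin, mitochondrial-mass and membrane-permeability phenotypes are per cents of healthy-nucleus cells. Cells were gated by CellPathfinder machine learning into Hoechst high-intensity objects or normal cells, normal cells into healthy, pyknosed or fragmented nuclei, and pyknosed cells into mitotic or apoptotic. Before that, live cells stained at seeding with Hoechst33342, BioTracker Green Microtubule Cytoskeleton Dye, MitoTracker Red and Annexin V Alexa Fluor 680 were imaged on a CQ1 microscope at 37°C and 5% CO2 after compound addition.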

HEK-293T = test: Incucyte cell viability with HEK293T; conditions: human, 10 µM, compound concentration 10 uM; note: filed as whole numbers so only -1 and 0 and 1 occur
Fibroblast = test: Incucyte cell viability with human fibroblast; conditions: 10 µM, compound concentration 10 uM; note: filed as whole numbers so only -1 and 0 and 1 occur
U2OS [2] = test: Incucyte cell viability with U2OS; conditions: human, 10 µM, compound concentration 10 uM; note: filed as whole numbers so only -1 and 0 and 1 occur
[3] = 12 h, 1 µM, compound concentration 1 uM, replicate 1
[4] = 12 h, 1 µM, compound concentration 1 uM, replicate 2
[5] = 12 h, 10 µM, compound concentration 10 uM, replicate 1
[6] = 12 h, 10 µM, compound concentration 10 uM, replicate 2
[7] = 24 h, 1 µM, compound concentration 1 uM, replicate 1
[8] = 24 h, 1 µM, compound concentration 1 uM, replicate 2
[9] = 24 h, 10 µM, compound concentration 10 uM, replicate 1
[10] = 24 h, 10 µM, compound concentration 10 uM, replicate 2
[11] = 48 h, 1 µM, compound concentration 1 uM, replicate 1
[12] = 48 h, 1 µM, compound concentration 1 uM, replicate 2
[13] = 48 h, 10 µM, compound concentration 10 uM, replicate 1
[14] = 48 h, 10 µM, compound concentration 10 uM, replicate 2
[15] = 0 h, replicate number 2, timepoint 0 hours
[16] = 6 h, replicate number 1, timepoint 6 hours
[17] = 12 h, replicate number 1, timepoint 12 hours
[18] = 18 h, replicate number 1, timepoint 18 hours
[19] = 24 h, replicate number 1, timepoint 24 hours

Which results are given for `CC(=O)c1cc(-c2cc(C(=O)NC3CC3)ccc2C)c2ncccn12`?
Population Apoptotic (%) (U2OS [1]; [3]): 42%; Population Fragmented Nuclei (%) (U2OS [1]; [3]): 6%; Population Healthy Nuclei (%) (U2OS [1]; [3]): 84%; Population Hoechst High Intensity Objects (%) (U2OS [1]; [3]): 5%; Population Membrane Permeable-Phenotype (%) (U2OS [1]; [3]): 9%; Population Mitochondria Different-Phenotype (%) (U2OS [1]; [3]): 8%; Population Mitotic Cells (%) (U2OS [1]; [3]): 57%; Population Normal (%) (U2OS [1]; [3]): 94%; Population Pyknosed Nuclei (%) (U2OS [1]; [3]): 8%; Population Tubulin-Different-Phenotype (%) (U2OS [1]; [3]): 14%; Total Cell Count (U2OS [1]; [3]): 108; Population Apoptotic (%) (U2OS [1]; [4]): 66%; Population Fragmented Nuclei (%) (U2OS [1]; [4]): 8%; Population Healthy Nuclei (%) (U2OS [1]; [4]): 85%; Population Hoechst High Intensity Objects (%) (U2OS [1]; [4]): 7%; Population Membrane Permeable-Phenotype (%) (U2OS [1]; [4]): 2%; Population Mitochondria Different-Phenotype (%) (U2OS [1]; [4]): 7%; Population Mitotic Cells (%) (U2OS [1]; [4]): 33%; Population Normal (%) (U2OS [1]; [4]): 92%; Population Pyknosed Nuclei (%) (U2OS [1]; [4]): 6%; Population Tubulin-Different-Phenotype (%) (U2OS [1]; [4]): 19%; Total Cell Count (U2OS [1]; [4]): 73; Population Apoptotic (%) (U2OS [1]; [5]): 43%; Population Fragmented Nuclei (%) (U2OS [1]; [5]): 7%; Population Healthy Nuclei (%) (U2OS [1]; [5]): 79%; Population Hoechst High Intensity Objects (%) (U2OS [1]; [5]): 6%; Population Membrane Permeable-Phenotype (%) (U2OS [1]; [5]): 6%; Population Mitochondria Different-Phenotype (%) (U2OS [1]; [5]): 9%; Population Mitotic Cells (%) (U2OS [1]; [5]): 56%; Population Normal (%) (U2OS [1]; [5]): 93%; Population Pyknosed Nuclei (%) (U2OS [1]; [5]): 12%; Population Tubulin-Different-Phenotype (%) (U2OS [1]; [5]): 16%; Total Cell Count (U2OS [1]; [5]): 169; Population Apoptotic (%) (U2OS [1]; [6]): 60%; Population Fragmented Nuclei (%) (U2OS [1]; [6]): 11%; Population Healthy Nuclei (%) (U2OS [1]; [6]): 84%; Population Hoechst High Intensity Objects (%) (U2OS [1]; [6]): 4%; Population Membrane Permeable-Phenotype (%) (U2OS [1]; [6]): 3%; Population Mitochondria Different-Phenotype (%) (U2OS [1]; [6]): 8%; Population Mitotic Cells (%) (U2OS [1]; [6]): 40%; Population Normal (%) (U2OS [1]; [6]): 95%; Population Pyknosed Nuclei (%) (U2OS [1]; [6]): 5%; Population Tubulin-Different-Phenotype (%) (U2OS [1]; [6]): 17%; Total Cell Count (U2OS [1]; [6]): 52; Population Apoptotic (%) (U2OS [1]; [7]): 43%; Population Fragmented Nuclei (%) (U2OS [1]; [7]): 4%; Population Healthy Nuclei (%) (U2OS [1]; [7]): 89%; Population Hoechst High Intensity Objects (%) (U2OS [1]; [7]): 4%; Population Membrane Permeable-Phenotype (%) (U2OS [1]; [7]): 6%; Population Mitochondria Different-Phenotype (%) (U2OS [1]; [7]): 5%; Population Mitotic Cells (%) (U2OS [1]; [7]): 56%; Population Normal (%) (U2OS [1]; [7]): 96%; Population Pyknosed Nuclei (%) (U2OS [1]; [7]): 6%; Population Tubulin-Different-Phenotype (%) (U2OS [1]; [7]): 17%; Total Cell Count (U2OS [1]; [7]): 111; Population Apoptotic (%) (U2OS [1]; [8]): 0%; Population Fragmented Nuclei (%) (U2OS [1]; [8]): 3%; Population Healthy Nuclei (%) (U2OS [1]; [8]): 91%; Population Membrane Permeable-Phenotype (%) (U2OS [1]; [8]): 3%; Population Mitochondria Different-Phenotype (%) (U2OS [1]; [8]): 9%; Population Mitotic Cells (%) (U2OS [1]; [8]): 100%; Population Normal (%) (U2OS [1]; [8]): 95%; Population Pyknosed Nuclei (%) (U2OS [1]; [8]): 5%; Population Tubulin-Different-Phenotype (%) (U2OS [1]; [8]): 12%; Total Cell Count (U2OS [1]; [8]): 70; Population Apoptotic (%) (U2OS [1]; [9]): 25%; Population Fragmented Nuclei (%) (U2OS [1]; [9]): 15%; Population Healthy Nuclei (%) (U2OS [1]; [9]): 66%; Population Hoechst High Intensity Objects (%) (U2OS [1]; [9]): 2%; Population Membrane Permeable-Phenotype (%) (U2OS [1]; [9]): 10%; Population Mitochondria Different-Phenotype (%) (U2OS [1]; [9]): 5%; Population Mitotic Cells (%) (U2OS [1]; [9]): 75%; Population Normal (%) (U2OS [1]; [9]): 97%; Population Pyknosed Nuclei (%) (U2OS [1]; [9]): 18%; Population Tubulin-Different-Phenotype (%) (U2OS [1]; [9]): 17%; Total Cell Count (U2OS [1]; [9]): 250; Population Apoptotic (%) (U2OS [1]; [10]): 48%; Population Fragmented Nuclei (%) (U2OS [1]; [10]): 11%; Population Healthy Nuclei (%) (U2OS [1]; [10]): 63%; Population Membrane Permeable-Phenotype (%) (U2OS [1]; [10]): 8%; Population Mitochondria Different-Phenotype (%) (U2OS [1]; [10]): 12%; Population Mitotic Cells (%) (U2OS [1]; [10]): 51%; Population Pyknosed Nuclei (%) (U2OS [1]; [10]): 24%; Population Tubulin-Different-Phenotype (%) (U2OS [1]; [10]): 18%; Total Cell Count (U2OS [1]; [10]): 62; Population Apoptotic (%) (U2OS [1]; [11]): 47%; Population Fragmented Nuclei (%) (U2OS [1]; [11]): 3%; Population Healthy Nuclei (%) (U2OS [1]; [11]): 91%; Population Hoechst High Intensity Objects (%) (U2OS [1]; [11]): 2%; Population Membrane Permeable-Phenotype (%) (U2OS [1]; [11]): 3%; Population Mitochondria Different-Phenotype (%) (U2OS [1]; [11]): 9%; Population Mitotic Cells (%) (U2OS [1]; [11]): 52%; Population Normal (%) (U2OS [1]; [11]): 97%; Population Pyknosed Nuclei (%) (U2OS [1]; [11]): 5%; Population Tubulin-Different-Phenotype (%) (U2OS [1]; [11]): 21%; Total Cell Count (U2OS [1]; [11]): 106; Population Apoptotic (%) (U2OS [1]; [12]): 16%; Population Fragmented Nuclei (%) (U2OS [1]; [12]): 2%; Population Hoechst High Intensity Objects (%) (U2OS [1]; [12]): 3%; Population Membrane Permeable-Phenotype (%) (U2OS [1]; [12]): 2%; Population Mitochondria Different-Phenotype (%) (U2OS [1]; [12]): 20%; Population Mitotic Cells (%) (U2OS [1]; [12]): 83%; Population Normal (%) (U2OS [1]; [12]): 96%; Population Pyknosed Nuclei (%) (U2OS [1]; [12]): 6%; Population Tubulin-Different-Phenotype (%) (U2OS [1]; [12]): 23%; Total Cell Count (U2OS [1]; [12]): 67; Population Apoptotic (%) (U2OS [1]; [13]): 70%; Population Fragmented Nuclei (%) (U2OS [1]; [13]): 16%; Population Healthy Nuclei (%) (U2OS [1]; [13]): 60%; Population Hoechst High Intensity Objects (%) (U2OS [1]; [13]): 7%; Population Membrane Permeable-Phenotype (%) (U2OS [1]; [13]): 10%; Population Mitochondria Different-Phenotype (%) (U2OS [1]; [13]): 6%; Population Mitotic Cells (%) (U2OS [1]; [13]): 30%; Population Normal (%) (U2OS [1]; [13]): 92%; Population Pyknosed Nuclei (%) (U2OS [1]; [13]): 22%; Population Tubulin-Different-Phenotype (%) (U2OS [1]; [13]): 16%; Total Cell Count (U2OS [1]; [13]): 381; Population Apoptotic (%) (U2OS [1]; [14]): 87%; Population Fragmented Nuclei (%) (U2OS [1]; [14]): 14%; Population Healthy Nuclei (%) (U2OS [1]; [14]): 73%; Population Hoechst High Intensity Objects (%) (U2OS [1]; [14]): 4%; Population Membrane Permeable-Phenotype (%) (U2OS [1]; [14]): 31%; Population Mitochondria Different-Phenotype (%) (U2OS [1]; [14]): 29%; Population Mitotic Cells (%) (U2OS [1]; [14]): 12%; Population Normal (%) (U2OS [1]; [14]): 95%; Population Pyknosed Nuclei (%) (U2OS [1]; [14]): 11%; Population Tubulin-Different-Phenotype (%) (U2OS [1]; [14]): 35%; Total Cell Count (U2OS [1]; [14]): 93; Growth Rate (HEK-293T; [15]): 1; Growth Rate (HEK-293T; [16]): 0; Growth Rate (HEK-293T; [17]): 0; Growth Rate (HEK-293T; [18]): 0; Growth Rate (HEK-293T; [19]): 0; Growth Rate (Fibroblast; [15]): 1; Growth Rate (Fibroblast; [16]): 0; Growth Rate (Fibroblast; [17]): 0; Growth Rate (Fibroblast; [18]): 0; Growth Rate (Fibroblast; [19]): 0; Growth Rate (U2OS [2]; 0 h, replicate number 1, timepoint 0 hours): 0; Growth Rate (U2OS [2]; [16]): 0; Growth Rate (U2OS [2]; [17]): 0; Growth Rate (U2OS [2]; [18]): 0; Growth Rate (U2OS [2]; [19]): 0
